Activity calls are given as the source filed them. The rule behind the calls is not given here.
Tests used:
Mus musculus [1] = assay: In vivo binding affinity to GlyT1 in ddY mouse brain midbrain at 33.3 kBq, iv after 30 mins in presence of SSR504734 2 mg/kg, iv administered 15 mins prior to compound administration relative to control; format: functional, organism-based; design: dose 2 mg/kg; details: tested as the 125I-labelled form
[2] = target: T1, Sodium- and chloride-dependent glycine transporter 1 (Rattus norvegicus) (UniProt P28572); assay: Binding affinity to GlyT1 in rat brain cerebellar gray matter at 0.03 to 0.04 nM preincubated for 20 mins in binding buffer before compound addition measured after 30 mins by autoradiography relative to control; format: tissue-based; details: tested as the 125I-labelled form
T1 sequence (whole entry): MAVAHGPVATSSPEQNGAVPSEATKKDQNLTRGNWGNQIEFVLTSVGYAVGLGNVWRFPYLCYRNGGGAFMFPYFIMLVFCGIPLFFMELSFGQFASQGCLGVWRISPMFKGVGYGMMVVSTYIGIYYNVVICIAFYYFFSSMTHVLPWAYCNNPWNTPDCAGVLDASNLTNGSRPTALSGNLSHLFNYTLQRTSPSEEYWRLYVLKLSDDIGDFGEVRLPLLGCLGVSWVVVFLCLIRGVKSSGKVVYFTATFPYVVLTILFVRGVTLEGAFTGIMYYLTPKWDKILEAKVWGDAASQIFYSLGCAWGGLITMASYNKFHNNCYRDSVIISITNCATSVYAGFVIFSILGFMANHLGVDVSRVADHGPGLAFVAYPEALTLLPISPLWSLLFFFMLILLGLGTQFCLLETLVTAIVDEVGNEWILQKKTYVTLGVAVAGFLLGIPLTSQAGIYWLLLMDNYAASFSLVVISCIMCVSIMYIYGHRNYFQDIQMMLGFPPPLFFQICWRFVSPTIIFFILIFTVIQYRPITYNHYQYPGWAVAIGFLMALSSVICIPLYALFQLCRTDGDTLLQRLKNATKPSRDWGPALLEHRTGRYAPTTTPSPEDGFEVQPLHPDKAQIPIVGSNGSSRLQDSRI

Mus musculus [3] = assay: In vivo binding affinity to GlyT1 in ddY mouse brain hippocampus at 33.3 kBq, iv after 30 mins in presence of N-Me-SSR504734 2 mg/kg, iv administered 15 mins prior to compound administration relative to control; format: functional, organism-based; design: dose 2 mg/kg; details: tested as the 125I-labelled form
In short: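 Blocking study in male ddY mice (6 weeks, 30–35 g). The blocker (2 mg/kg in 30% DMSO/saline) was injected i.v. 15 min before about 33.3 kBq [125I]tracer i.v.; mice were killed at 30 or 60 min. Brains were divided into cortex, corpus callosum, hippocampus, thalamus, midbrain, medulla and cerebellum, weighed and gamma-counted as % dose/g. Values are mean ± SD, n = 5–6, compared to control by Kruskal–Wallis with Dunn's post-test.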

[4] = target: T1, Sodium- and chloride-dependent glycine transporter 1 (Rattus norvegicus); assay: Binding affinity to GlyT1 in rat brain hippocampus at 0.03 to 0.04 nM preincubated for 20 mins in binding buffer before compound addition measured after 30 mins by autoradiography in presence of 10 mM GlyT1 substrate glycine relative to control; format: tissue-based; details: tested as the 125I-labelled form
In short: (§1)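 Rat brain sagittal sections (20 µm) preincubated 20 min at 25 °C in Tris-HCl buffer pH 7.5 (NaCl, KCl, MgCl2, CaCl2), then 30 min at 25 °C with [125I] tracer (100 kBq, 0.03–0.04 nM) plus competitor (10 µM; glycine 1 or 10 mM). Cold washes, imaging plate 3 days, ROI PSL minus background per mm². % control from ≥triplicate slices, three rats.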

Mus musculus [5] = assay: In vivo binding affinity to GlyT1 in ddY mouse brain hippocampus at 33.3 kBq, iv after 60 mins in presence of SSR504734 2 mg/kg, iv administered 15 mins prior to compound administration relative to control; format: functional, organism-based; design: dose 2 mg/kg; details: tested as the 125I-labelled form
In short: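 Male ddY mice (6 W, 30–35 g) were given [125I]5 (ca. 33.3 kBq, 0.1 mL) iv via tail vein. Blocker (2 mg/kg in 30% DMSO/saline) was given iv 15 min before the tracer. Mice were killed 30 or 60 min after injection and the brain regions were dissected and weighed. Gamma counting gave % dose/g, compared with control; n = 5–6.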

[6] = target: T1, Sodium- and chloride-dependent glycine transporter 1 (Rattus norvegicus); assay: Binding affinity to GlyT1 in rat brain cerebral cortex at 0.03 to 0.04 nM preincubated for 20 mins in binding buffer before compound addition measured after 30 mins by autoradiography relative to control; format: tissue-based; details: tested as the 125I-labelled form
In short: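 Rat brain sagittal sections (20 µm), 20 min preincubation at 25 °C in Tris-HCl pH 7.5 binding buffer, then [125I] tracer (100 kBq, 0.03–0.04 nM) for 30 min at 25 °C. Nonspecific binding taken with 10 µM unlabeled ligand. Imaging-plate read-out as (PSL−BG)/mm². Mean ± SD, n = 4–5 from at least three rats; Mann–Whitney U-test.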

Mus musculus [7] = assay: In vivo binding affinity to GlyT1 in ddY mouse brain cerebral cortex at 200 kBq, iv after 60 mins by autoradiography relative to control; format: functional, organism-based; details: tested as the 125I-labelled form
In short: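 Ex vivo autoradiography in mice given 200 kBq [125I]tracer i.v. and killed at 60 min. Brains were removed, frozen on dry ice and cut into 20 µm sagittal cryosections, which were exposed to an imaging plate for 7 days. Regional signal was quantified as PSL/mm² (n = 5) and compared to control by Kruskal–Wallis with Dunn's post-test.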

[8] = target: T1, Sodium- and chloride-dependent glycine transporter 1 (Rattus norvegicus); assay: Binding affinity to GlyT1 in rat brain medullary region at 0.03 to 0.04 nM preincubated for 20 mins in binding buffer before compound addition measured after 30 mins by autoradiography in presence of 0.01 mM NMDA receptor glycine site antagonist L-701,324 relative to control; format: tissue-based; details: tested as the 125I-labelled form; in short: as §1
Mus musculus [9] = assay: In vivo binding affinity to GlyT1 in ddY mouse brain thalamus at 33.3 kBq, iv after 30 mins in presence of nonradioactive compound 2 mg/kg, iv administered 15 mins prior to compound administration relative to control; format: functional
Blood = assay: Drug uptake in ddY mouse blood at 11.1 kBq, iv after 60 min by gamma counting; format: ADME, organism-based; details: in vivo, 1 h
In short: (§2)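 Male ddY mice (6 weeks, 30–35 g) received about 11.1 kBq [125I]tracer in 0.1 mL i.v. via tail vein. Killed at set times, organs dissected and weighed, radioactivity gamma counted. Reported as % injected dose/g tissue, mean ± SD, n = 5–6.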

Pancreas = assay: Drug uptake in ddY mouse pancreas at 11.1 kBq, iv after 0.5 min by gamma counting; format: ADME, organism-based; details: in vivo
In short: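 Male ddY mice (6 weeks, 30–35 g) were given about 11.1 kBq of [125I]tracer in 0.1 mL i.v. via the tail vein. At each time point the animals were killed and organs dissected, weighed and gamma-counted. Uptake is expressed as % injected dose per gram of tissue, mean ± SD, n = 5–6.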

Brain [10] = assay: Drug uptake in ddY mouse brain at 11.1 kBq, iv after 60 min by gamma counting; format: ADME, organism-based; details: in vivo, 1 h; in short: as §2
Brain [11] = assay: Drug uptake in ddY mouse brain at 11.1 kBq, iv after 180 min by gamma counting; format: ADME, organism-based; details: in vivo, 3 h; in short: as §2
Heart [12] = assay: Drug uptake in ddY mouse heart at 11.1 kBq, iv after 15 min by gamma counting; format: ADME, organism-based; details: in vivo; in short: as §2
Nucleic Acid = assay: Ratio of drug level in brain to blood in ddY mouse at 11.1 kBq, iv after 5 min by gamma counting; format: ADME, organism-based
Heart [13] = assay: Drug uptake in ddY mouse heart at 11.1 kBq, iv after 0.5 min by gamma counting; format: ADME, organism-based; details: in vivo; in short: as §2

| SMILES | Activity (Mus musculus [1]) | Activity [2] | Activity (Mus musculus [3]) | Activity [4] [%] | Activity (Mus musculus [5]) | Activity [6] | Activity (Mus musculus [7]) | Activity [8] [%] | Activity (Mus musculus [9]) [%] | Drug uptake (Blood) [% ID/g] | Drug uptake (Pancreas) [% ID/g] | Drug uptake (Brain [10]) [% ID/g] | Drug uptake (Brain [11]) [% ID/g] | Drug uptake (Heart [12]) [% ID/g] | Ratio (Nucleic Acid) | Drug uptake (Heart [13]) [% ID/g] |
| --- | --- | --- | --- | --- | --- | --- | --- | --- | --- | --- | --- | --- | --- | --- | --- | --- |
| CN1CCCC[C@H]1[C@@H](NC(=O)c1cccc(C(F)(F)F)c1I)c1ccccc1 | inactive | inactive | Active | 71.5 | inactive | inactive | inactive | 104 |  |  |  |  |  |  |  |  |
| CN1CCCC[C@H]1[C@@H](NC(=O)c1cccc(C(F)(F)F)c1[125I])c1ccccc1 |  |  |  |  |  |  |  |  | 45 | 0.8 | 1.18 | 1.85 | 0.73 | 3.38 | 1.57 | 8.19 |
